TCR CD3 inh: human TCR-CD3 binding inhibition | TAMRA-labeled TCR probe fluorescence, biochemical | inhibition, % at 9.4 µM | hit rate 0.37% among 360,000 | AID 651800;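 note: recombinant mutant TCR 2C K166C tagged with TAMRA read by polarization; 0% = receptor in buffer alone and 100% = receptor with positive control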
PRMT1 FP inh: inhibitors of human PRMT1 | Q99873 | recombinant PRMT1, activity-based probe fluorescence polarization | inhibition, % at 2.79 µM | hit rate 1.3% among 370,000 | AID 652257;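 active = inhibition above about 21% made by adding two undisclosed values, limit read from the data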
Target sequence (Q99873 whole entry, looked up): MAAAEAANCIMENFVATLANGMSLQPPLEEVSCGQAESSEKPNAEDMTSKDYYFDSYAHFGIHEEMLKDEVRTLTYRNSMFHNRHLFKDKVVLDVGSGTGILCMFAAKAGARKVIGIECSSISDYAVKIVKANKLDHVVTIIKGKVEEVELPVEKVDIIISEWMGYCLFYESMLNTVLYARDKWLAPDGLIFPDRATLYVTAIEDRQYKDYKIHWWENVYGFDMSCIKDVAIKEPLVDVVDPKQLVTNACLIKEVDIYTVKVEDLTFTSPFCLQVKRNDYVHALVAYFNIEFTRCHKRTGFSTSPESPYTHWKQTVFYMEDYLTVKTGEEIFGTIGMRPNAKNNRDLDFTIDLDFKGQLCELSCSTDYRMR
SIAE primary: blocks human sialic acid acetylesterase; AID 1053197; inhibition, % at 9.66 µM; hit rate 0.69% among 370,000; Q9HAT2; SIAE FP-Rh probe binding, fluorescence polarization;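 active = inhibition above a cutoff: mean of compounds within the control limits plus 3 SD of those, cut at about 17% in these data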;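 note: 0% = plate median of compound wells and 100% = probe without SIAE protein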
ABHD4 inh: inhibits mouse alpha/beta hydrolase domain 4; hit rate 0.54% among 370,000; purified mABHD4, FP-Rh probe fluorescence polarization; inhibition, % at 8.92 µM;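 active = inhibition exceeding the mean over every tested compound plus 3 SD, cut at about 30% in these data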;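 note: 0% = plate median of compound wells and 100% = S159A mutant with DMSO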
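Assay system: Wild-type mouse ABHD4 protein | Medium: HEPES pH 7.0 buffer, 150 mM NaCl, 0.01% Pluronic F-127 | Incubation: Enzyme–compound pre-incubation 45 min, then probe 60 min, both 25 °C | Technique: Fluorescence polarization with parallel and perpendicular emission, 525/598 nm | Evaluation: % inhibition of FP-Rh probe binding versus controls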
HTRA1 inhibitor: inhibitors of human serine peptidase HTRA1. Q92743. recombinant HTRA1, FP-rhodamine activity-based probe, fluorescence polarization. inhibition, % at 5.96 µM. hit rate 0.5% among 340,000. AID 504803; in the data active = inhibition above about 36%;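 note: 0% = enzyme with DMSO and 100% = wells lacking enzyme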
rCAG RNA binder: molecules binding r(CAG) RNA repeats | hit rate 1.3% among 370,000 | r(CAG) RNA repeat, TO-PRO-1 dye displacement fluorescence | inhibition, % at 3 µM;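 active = inhibition above the plate cutoff, the mean of all test compounds on that plate plus 3 SD, cut at about 35% in these data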;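 note: 0% = DMSO alone and 100% = 100 µM mitoxantrone as full dye displacement; higher means more dye released from RNA so lower well fluorescence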
HTRA1 conf: confirmation of human HTRA1 inhibitors; shares compounds with HTRA1 inhibitor; recombinant HTRA1, FP-rhodamine activity-based probe, fluorescence polarization; inhibition, % at 5.96 µM; hit rate 66% among 1,600; AID 540248;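 active = mean inhibition over three repeats above a set limit taken from the earlier primary screen, cut at about 37% in these data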;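 note: 0% = HTRA1 with DMSO and 100% = wells lacking HTRA1; inhibitors block probe binding so polarization drops and inhibition rises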
BSA probe FL: interferes with TAMRA-BSA probe, flagging TCR-CD3 hits | shares compounds with TCR CD3 inh | TAMRA-labeled BSA probe fluorescence counterscreen | inhibition, % at 9.4 µM | hit rate 10% among 1,200 | AID 652035; in the data active = inhibition above about 23%;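 note: 0% = buffer low control and 100% = reference high control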
TCR-CD3 conf: confirmation of human TCR-CD3 interaction inhibitors | shares compounds with TCR CD3 inh | TAMRA-labeled TCR probe fluorescence binding assay | inhibition, % at 9.4 µM | hit rate 48% among 1,200 | AID 652036
The depositor's hits bear a star; . = not tested or not shown. The list is not random: actives were taken first. Their share in the collection is about 3.5%. Cut-off read from the data, not from the text of the source, unless noted: active = inhibition above about 19%; inactive = the rest.

SMILES	TCR CD3 inh	PRMT1 FP inh	SIAE primary	ABHD4 inh	HTRA1 inhibitor	rCAG RNA binder	HTRA1 conf	others
Cc1ccc(N2C(N)=C(C#N)C(c3cccs3)C3=C2CC(C)(C)CC3=O)cc1 (stereo not drawn)	-14	3	-2	-7	-13	0	.
Cc1nnsc1C(=O)N/N=C/c1ccc2ccccc2c1O	41*	15	6	5	41*	4	55*	BSA probe FL=-23;TCR-CD3 conf=29*
CC(C)n1cnc2c(NCc3ccccc3)cc(N[C@H](C)CO)cc21	.	.	.	.	45*	.	33
Cc1ccc(OC[C@@H](O)CN2CCC(C(O)(c3ccccc3)c3ccccc3)CC2)cc1	.	1	3	1	.	1	.
COc1ccc(C[N+]2=C(N)NC3=C(C)Cn4c(=O)n(-c5ccccc5)c(=O)n4C3C2)c(OC)c1 (stereo not drawn)	.	3	1	7	.	17	.
COc1ccc(-c2cn(Cc3ccc([N+](=O)[O-])cc3)nn2)cc1	1	-1	2	4	-9	-3	.
COc1ccc(NC2CC(=O)N(C(C)C)C2=O)cc1 (stereo not drawn)	-3	2	2	5	11	5	.
O=C(N/N=C/c1cc(Br)cc(Cl)c1O)c1ccc2c(c1)OCO2	38*	-4	-1	6	42*	9	14	BSA probe FL=-6;TCR-CD3 conf=29*
C/C(=N/NC(=O)c1cc2ccccc2cc1O)C1C(=O)c2ccccc2C1=O	45*	4	21*	49*	74*	100*	53*	BSA probe FL=1;TCR-CD3 conf=68*
CCC1=NN(C(=O)c2ccccc2O)C(O)(c2ccccc2)C1 (stereo not drawn)	40*	13	16	13	54*	4	65*	BSA probe FL=-8;TCR-CD3 conf=30*
CCOC(=O)c1c(NC(=O)CSc2nnnn2-c2ccccc2)sc2c1CCC(C)C2 (stereo not drawn)	-2	1	2	8	-4	-1	.
O=c1cc(-c2ccc(O)c(O)c2)oc2cc(O)cc(O)c12	25*	4	3	26	50*	12	67*	BSA probe FL=-17;TCR-CD3 conf=21*
COc1ccc(OC)c(S(=O)(=O)N2CCC(C(=O)N3CCN(C4CCCCC4)CC3)CC2)c1	.	0	3	6	.	0	.
N#CC(=C1C=CC(=NO)C(Cl)=C1)c1ccccc1	0	8	-18	14	.	11	.
COc1cc(/C=C(\C(=O)O)c2ccc(S(=O)(=O)N3CCCC3)s2)cc(OC)c1	-2	4	2	10	-3	26	.
C[C@@H]1CCN(C2CC2)S(=O)(=O)c2ccc(N3CC[C@H](O)C3)cc2O1	.	-5	2	1	.	4	.
COc1ccc(-c2cnnc(N/N=C/c3ccc(O)c(O)c3)n2)cc1	49*	6	5	21	60*	6	78*	BSA probe FL=-21;TCR-CD3 conf=44*
Clc1ccc(-c2cn(-c3ccc(Cl)cc3)c3[n+]2CCCCC3)cc1	3	-3	7	-4	-1	3	.
Cc1ccc(S(=O)(=O)/N=C2\C=C(Nc3ccc(O)cc3)C(=O)c3ccccc32)cc1	.	.	.	.	88*	.	77*
CCN(CC)S(=O)(=O)c1ccc(NC(=S)Nc2ccccc2)cc1	4	0	10	1	-5	6	.
Cc1cccc(NC(=O)NNC(=O)c2ccc3ccccc3c2)c1	-1	1	0	-4	-8	2	.
O=C1CC(/C=C/c2ccco2)=Nc2ccccc2N1	.	.	.	.	43*	.	-1
Clc1cccc(C2Nc3cccc4cccc(c34)N2)c1Cl	-1	17	15	29	58*	12	20
Oc1ccccc1N=Nc1ccccc1O	19*	4	17	20	66*	8	59*	BSA probe FL=-6;TCR-CD3 conf=5
CC(C)CN1C(=O)C[C@@]2(C(=O)N(C)c3ccc(NC(=O)C(F)(F)F)cc32)C1c1ccccc1 (stereo partly drawn)	.	-3	3	-1	.	-1	.

Compound activity deposited in PubChem by The Scripps Research Institute Molecular Screening Center.
